Screening results as filed in PubChem BioAssay.
Hits are enriched below; roughly 0.28% of the tested compounds scored in any of these assays.
Calb biofilm kill: mixture kills Candida albicans biofilm cells; C. albicans biofilm persisters + clotrimazole, fluorescence viability; primary screen in compound mixtures of four per well; inhibition, % at 7.6 µM; 120,000 compounds, 0.02% hits; AID 1242;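 active means inhibition above 30.3% in the primary screen of four-compound pools, then above 30% when the compound was retested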;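 further: compounds exposed to preformed 24 h biofilms for 48 h; 0% = untreated biofilm control and 100% = clotrimazole plus chlorhexidine kill blank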
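Test system: C. albicans CAF4-2 wild-type biofilms; buffer or medium: RPMI/MOPS medium, pH 7.0; schedule: 24 h biofilm formation, then 48 h compound exposure, 37 °C; detection: Alamar Blue fluorescence; measure: percent inhibition of biofilm viability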
TNAP act hiacc: increases human TNAP activity under high phosphate acceptor concentration; purified TNAP, CDP-star luminescence, 1 M DEA, 30 min; stronger effect = higher value; 0 = EDTA background, 1 = DMSO-only activity; activation factor at 20 µM; 200,000 tested, under 10 active; AID 1136;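 active means activation factor at least 2 at 20 µM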
Target sequence (P05186 whole entry, looked up): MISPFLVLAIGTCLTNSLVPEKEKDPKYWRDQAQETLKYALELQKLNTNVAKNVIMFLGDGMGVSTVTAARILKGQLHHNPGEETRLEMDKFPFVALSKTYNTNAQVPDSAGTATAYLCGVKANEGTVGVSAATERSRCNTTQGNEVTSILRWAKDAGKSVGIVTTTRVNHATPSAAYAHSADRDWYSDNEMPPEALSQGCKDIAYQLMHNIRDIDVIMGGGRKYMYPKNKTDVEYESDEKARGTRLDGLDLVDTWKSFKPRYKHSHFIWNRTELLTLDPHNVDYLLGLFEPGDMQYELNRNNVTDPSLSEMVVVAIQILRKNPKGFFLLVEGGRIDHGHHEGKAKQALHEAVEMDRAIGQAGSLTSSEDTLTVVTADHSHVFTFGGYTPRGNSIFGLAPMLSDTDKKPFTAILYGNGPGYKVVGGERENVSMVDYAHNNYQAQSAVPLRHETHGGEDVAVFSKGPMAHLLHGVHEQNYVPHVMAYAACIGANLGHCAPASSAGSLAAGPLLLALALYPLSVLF
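system = human TNAP | amount = enzyme diluted 1/800 final | reagent = 100 µM CDP-star substrate | signal = luminescent substrate turnover signal | dosing = one dose, 20 µM | benchmarks = EDTA negative control, DMSO positive control | measure = activation factor | timing = 30 min reaction, room temperature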
TNAP inh no acc: inhibitors of human TNAP without phosphate acceptor | P05186 | 200,000 compounds, 0.26% hits | inhibition, % at 20 µM | purified TNAP, CDP-star luminescence, 30 min | AID 1012;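 active means tissue-nonspecific alkaline phosphatase inhibition above about 50% at 20 µM in the single-dose screen, limit read from the data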;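 further: 0% = DMSO negative control and 100% = EDTA positive control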
TNAP inh hiacc: TNAP (human) inhibition, high acceptor. inhibition, % at 20 µM. purified TNAP, CDP-star luminescence, 1 M DEA. 200,000 compounds, 0.03% hits. P05186;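 active means over 50% inhibition of tissue-nonspecific alkaline phosphatase at 20 µM in the single-dose screen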;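 further: plate controls were DMSO wells for no effect and EDTA-quenched wells as full inhibition for full effect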
* hit, by the source's call; nt = no result shown.

SMILES | Calb biofilm kill | TNAP act hiacc | TNAP inh no acc | TNAP inh hiacc
C=CCn1c(O)c(/C=N/N2CCCCC2c2cccnc2)c(=O)[nH]c1=S (configuration not stated) | 13 | 1 | -24 | -4
Oc1ccc(CC2CC3CCN2CC3)cc1O (configuration not stated) | nt | 0.9 | 75* | 7
O=C1NC(=O)N(c2ccccc2)C(=O)/C1=C/C=C/c1ccco1 | -3 | nt | nt | nt
CN(c1ccc(OCC(=O)N2CCN(C/C=C/c3ccccc3)CC2)cc1)S(=O)(=O)c1cccs1 | 9 | nt | nt | nt
O=C(N/N=C/c1c(O)n(CCC2=CCCCC2)c(=O)[nH]c1=O)c1ccccc1 | 8 | 1 | 67* | -2
CN1C(=O)CN=C(c2ccccc2)c2cc([N+](=O)[O-])ccc21 | nt | 1 | -6 | -3
CN(C)c1ccc(/C=C/C=C2/C(=O)NC(=O)N(c3ccccc3)C2=O)cc1 | 22 | 0.5 | 54* | 51*
CCCCCCC(=O)N/N=C/c1c(O)n(CCCC)c(=S)[nH]c1=O | 17 | nt | nt | nt
CCCCC(=O)N/N=C/c1c(O)n(CC)c(=S)[nH]c1=O | 11 | 1.1 | 87* | -9
CN1C(=O)c2ccccc2NC(=O)C1Cc1ccccc1 (configuration not stated) | 10 | 1 | 62* | -2
